Source: article PMC9727339 (Asian Pacific Journal of Cancer Prevention : APJCP, 2022)
Several values for one entry are separate records, joined by “and”; a condition that tells them apart may be missing. Equal values may be shown once. Read-outs that look alike come from different tables or passages of the source. Values belong to the compound of their own block, whether it stands above or below them.

Tests used:
[1] = tested on: normal periodontal ligament fibroblasts (PDL); test: Cytotoxicity in normal periodontal ligament fibroblasts; assay type: cell-based
Outline: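 Normal periodontal ligament fibroblasts exposed to test compound for 72 h. […] Selectivity index is the compound's IC50 on PDL divided by its IC50 on a given cancer cell line.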

[2] = tested on: skin melanoma A375.s2 cell line; test: Antiproliferation, sulforhodamine B colorimetric bioassay, A375.s2; assay type: cell-based; settings: read-out: Cytotoxicity (as of %Control) IC50, A375.s2; 72 h incubations, SRB; mean ± SD, n = 3-4
[3] = tested on: breast carcinoma MCF7 cell line; test: Antiproliferation, sulforhodamine B colorimetric bioassay, MCF7; assay type: cell-based; settings: read-out: Cytotoxicity (as of %Control) IC50, MCF7, 72 h incubations, SRB, mean ± SD, n = 3-4
[4] = tested on: breast carcinoma T47D cell line; test: Antiproliferation, sulforhodamine B colorimetric bioassay, T47D; assay type: cell-based; settings: read-out: Cytotoxicity (as of %Control) IC50, T47D, 72 h incubations, SRB, mean ± SD, n = 3-4
[5] = tested on: Nitric oxide synthase / NO in LPS prompted RAW264.7 macrophages; assay type: cell-based; settings: mean ± SD, n = 3
[6] = DPPH radical scavenging, 96-well colorimetric assay; assay type: biochemical; settings: read-out: DPPH radical scavenging IC50 value; 30 minutes incubations; mean ± SD, n = 3

SMILES: N.N.[Cl][Pt][Cl] [Cisplatin, cisplatin]
IC50 PDL Fibro ([1]; 72h incubations, mean ± SD, n = 3): (0.21 ± 0.04) µg/mL | IC50 ([1]; read-out: IC50 PDL Fibro, 72h incubations, mean ± SD, n = 3): 0.71 ± 0.13 µM | IC50 [2]: 0.7 ± 0.1 µM | IC50 [3]: 92.6 ± 12.5 µM | IC50 ([3]; listed as cisplatin): 92.6 µM | IC50 [4]: 45.1 ± 7.84 µM | IC50 ([4]; listed as cisplatin): 45.2 µM and 45 µM

IC50 ([5]; Mus musculus, RAW264.7, 24 h, read-out: NOS- IC50 value (NO scavenging/antiinflammation), LPS prompted RAW264.7, 24h incubations, Griess assay): 55.1 µM and 26.9 µg/mL | IC50 ([5]; read-out: NOS- IC50 value (NO scavenging/antiinflammation), LPS prompted RAW264.7, 24h incubations, Griess assay): 55.1 ± 2.25 µM
SMILES: COc1ccc2c(c1)c(CC(=O)O)c(C)n2C(=O)c1ccc(Cl)cc1 [Indomethacin, indomethacin]

IC50 [6]: 3.37 µM
SMILES: O=C1O[C@H]([C@@H](O)CO)C(O)=C1O [Ascorbic acid, ascorbic acid]
